# Assay outcomes (PubChem BioAssay)
# AF4-AF9 inh: blocks AF4 peptide binding to human AF9; P42568; AlphaScreen, biotin-AF4 peptide binding to FLAG-AF9; inhibition, % at 10 µM; actives 0.47% (n = 350,000); AID 651704;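 active = every replicate reaching a set inhibition limit, whatever the replicate mean, cut at about 25% in these data; inconclusive = mean inhibition reaches that limit but some replicates miss it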;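 also: 0% = plate neutral control median and 100% = total signal loss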
# S100A4 inh HTS: S100A4-myosin IIA interaction inhibition. P26447. S100A4/TAMRA-MyoIIA peptide fluorescence polarization. inhibition, % at 10.7 µM. actives 0.14% (n = 360,000). AID 652163;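 active = mean inhibition of at least 70% across replicates, with every replicate also reaching that level; inconclusive = mean inhibition reaches 70% but some replicates fall short; inactive = mean inhibition below 70%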
#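 Material: human S100A4 monomer with TAMRA-labelled myosin IIA peptide; buffer or medium: HEPES pH 7.2 with CaCl2, KCl, NaCl, DTT, Triton; compound dosing: one concentration per compound; schedule: 5 min incubation before reading; benchmarks: neutral control DMSO, positive control TFP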
# SIRT5 inh: inhibitors of human sirtuin-5 desuccinylase; Q9NXA8; Purified SirT5, succinyl-peptide AMC, trypsin-coupled fluorescence; inhibition, % at 15 µM; actives 1.1% (n = 330,000); in the data active = inhibition above about 15%; inconclusive = no clear call, values can overlap the other calls
# Ecoli rRNA inh: selective bacterial rRNA inhibition in E. coli. E. coli WT GFP vs humanized-ribosome RFP mutants, fluorescence, 24 h; active compounds read low; DMSO median 0, no signal -100. GFP signal change (wild-type ribosome), % (concentration not given with the values). actives 1.6% (n = 350,000). AID 720706;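 active = significant combined selectivity score with lowered wild-type GFP, culture density cut under 30%, mutant RFP and density less affected; inactive = any of these conditions unmet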
# E-selectin induc: induces E-selectin expression in human endothelial cells. HUVEC E-selectin immunofluorescence imaging; normalized: neutral wells 0, TNF-alpha wells 100. P16581. activation, % at 7.58 µM. AID 686992. actives 0.37% (n = 260,000);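 active = mean E-selectin-positive cell signal at least 10% of the positive control, reached in at least 60% of replicates, without over 20% cell loss; inconclusive = no rule given, readout overlaps actives, possibly toxicity-flagged; inactive = the rest, including those meeting only one limit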
#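 System: HUVEC / Compound: single concentration / Signal: immunofluorescence imaging / Read-out: percent E-selectin-positive cells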
# ERAP1 inh: blocks human ERAP1 aminopeptidase activity. actives 0.15% (n = 340,000). inhibition, % at 10.7 µM. Q9NZ08. recombinant ERAP1, Leu-AMC fluorescence, 60 min;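 active = mean replicate inhibition of at least 30%, or all replicates individually reaching that 30% level; inactive = mean below 30% and not every replicate reaching it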;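 also: 0% = neutral control wells and 100% = L-leucinethiol positive control wells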
# AID977621: growth inhibition of wild-type GFP E. coli, dose response, H69 mutant RFP, cherry-pick; shares compounds with Ecoli rRNA inh; E. coli wild-type GFP strain growth, fluorescence, 24 h; activity change, negative = inhibition at 50 µM; 1,900 tested, under 10 active;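 active = Wild-type ribosome reporter drop at least double the humanized mutant ribosome reporter drop, growth loss under a set limit; inconclusive = no clear call, values can overlap the other calls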;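 also: wild-type GFP and H69 mutant RFP strains grown together 50/50 in each well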
# AID977628: E. coli growth inhibition, wild-type GFP versus h24 humanized RFP strain, dose response, h24 mutant RFP vs wild-type GFP, cherry-pick; shares compounds with Ecoli rRNA inh; E. coli WT GFP strain growth, fluorescence, 24 h; AID 977628; 1,900 tested, under 10 active; activity change, negative = inhibition at 50 µM;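 active = compound lowering the normal-ribosome reporter at least twice as much as the humanized-ribosome reporter, growth loss under a set limit; inconclusive = no clear call, values can overlap the other calls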;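 also: wild-type GFP and h24 humanized RFP strains co-cultured 1 to 1 per well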
# Starred values were filed as active, the others as inactive; u = inconclusive; x = not tested or not shown. Rows were chosen to be rich in hits. Some 3.4% of all compounds tested hit in one or more screens of this group.
SMILES,AF4-AF9 inh,S100A4 inh HTS,SIRT5 inh,Ecoli rRNA inh,E-selectin induc,ERAP1 inh,AID977621,AID977628
COc1ccc(NC(=O)c2ccc(COc3ccccc3)o2)c(OC)c1,-1,0,5,-24,0,-5,x,x
COc1ccc(CNC(=O)c2sc3nc4c(c(C(F)(F)F)c3c2N)CCC4)cc1OC,3,-1,2,-19*,-3,17,-0.68,3.3
CCn1cc(CN2CCCC(C(=O)c3ccc(-c4ccccc4)c(F)c3)C2)cn1 (centres undefined),14,-3,-1,-13,-6,1,x,x
C[C@H](CO)N1C[C@H](C)[C@@H](CN(C)S(=O)(=O)c2ccc(F)cc2)Oc2c(NS(=O)(=O)c3cn(C)cn3)cccc2C1=O,x,x,x,1,x,x,x,x
CCOc1ccc(NC(=O)CCc2nnc3ccc(N4CCC(C)CC4)nn23)cc1,2,-3,0,-20*,x,1,-1.4,x
O=C(Nc1ccc2c(c1)OCCO2)c1cccnc1Oc1ccc(Cl)cc1,3,-9,-4,-27*,1,1,-7.1,x
CN1[C@H](C(=O)N2CCOCC2)[C@@H](CO)[C@@H]2Cn3c(ccc(/C=C/c4ccccc4)c3=O)[C@@H]21,0,3,-22,1,0,-11,x,x
Cc1ccccc1NC(=O)C1COc2ccccc2O1 (centres undefined),0,1,4,-1,x,-2,x,x
COC(=O)c1ccc(CSc2nc(-c3ccccc3)cs2)o1,-6,-3,-2,-23*,x,-5,-13,x
CCOc1ccccc1/C=C/c1cc(C(=O)O)c2ccccc2n1,0,-8,-5,-23*,0,x,-5.7,x
C[C@@H]1CN([C@@H](C)CO)C(=O)c2cc(NC(=O)CCN3CCOCC3)ccc2O[C@H]1CN(C)Cc1ccc(Oc2ccccc2)cc1,6,-1,4,4,0,5,x,x
Cc1ccc(C(=O)NCc2ccccc2)c(F)c1F,0,8,-2,-18*,2,3,-10,3.7
CCS(=O)(=O)N1CCN(c2ccc([N+](=O)[O-])c(NCC3CCCO3)c2)CC1 (centres undefined),1,2,-2,-21*,x,3,0.78,-5.8
Cc1ccc2oc(=O)n(CC(=O)OCCC(C)C)c2c1,10,-12,-4,-18*,0,x,-14,-2.5
CC(C)C#Cc1cnc2c(c1)C(=O)N([C@@H](C)CO)C[C@H](C)[C@@H](CN(C)C(=O)c1cccc(F)c1)O2,-1,5,3,0,0,-1,x,x
Cc1ccc(Nc2cc(C(=O)NCCCN3CCOCC3)c3ccccc3n2)cc1C,1,6,-3,-22*,x,4,x,u
C[C@@H]1CN([C@H](C)CO)S(=O)(=O)c2ccc(-c3cccc(C#N)c3)cc2O[C@H]1CN(C)C(=O)c1ccncc1,0,-1,-5,0,0,1,x,x
Cc1cccc(-c2ccc([C@H]3[C@@H](CO)N4CCCCN(S(=O)(=O)c5ccccc5C)C[C@H]34)cc2)c1,4,-4,3,-41,0,1,0.84,x
CC(C)NC(=O)N(C)C[C@@H]1Oc2ccc(NC(=O)CCCN(C)C)cc2C(=O)N([C@@H](C)CO)C[C@@H]1C,-1,16,-3,4,-17,0,x,x
O=C(N[C@H]1CC1c1ccccc1)c1ccc([N+](=O)[O-])cc1 (some centres undefined),-2,5,-3,-28*,1,0,u,-7.8
Cc1ccccc1NC(=O)C[C@H]1CC[C@H]2[C@@H](COc3ccc(NC(=O)c4ccc(Cl)cc4)cc3C(=O)N2C)O1,x,x,x,-3,x,x,x,x
